According to ChEMBL document CHEMBL4480428, “Anti-inflammatory Lathyrane Diterpenoids from Euphorbia lathyris” (J Nat Prod, 2019):
Active and inactive are the calls of the source. No cut-off for these calls is given here.

How the values were obtained:
RAW264.7 [1] = experiment: Anti-inflammatory activity in mouse RAW264.7 cells assessed as inhibition of LPS-induced nitric oxide production preincubated for 3 hrs followed by LPS-stimulation and measured after 24 hrs by Griess assay; format: functional, cell-based
Method in brief: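 Mouse macrophage RAW264.7 cells (ATCC) grown in DMEM with 10% FBS and penicillin/streptomycin at 37 °C, 5% CO2. Seeded at 5000 cells/well and cultured overnight. Medium replaced with compound-containing medium (0−100 μM) for 3 h, then 1 μg/mL LPS added for 24 h. Supernatant mixed 1:1 with Griess reagent for 10 min at room temperature, absorbance read at 540 nm. Nitrite quantified from a standard curve; IC50 taken from inhibition rates across a concentration gradient.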

RAW264.7 [2] = experiment: Cytotoxicity against mouse RAW264.7 cells assessed as reduction in cell viability after 24 hrs by CCK8 assay; format: cell-based; settings: RAW264.7, 24 h
Method in brief: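 RAW264.7 macrophages cultured in DMEM with 10% FBS and penicillin/streptomycin at 37 °C, 5% CO2. Cells exposed to compound for 24 h. Viability measured by CCK8 kit following the manufacturer's instructions.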

RAW264.7 [3] = experiment: Cytotoxicity against mouse RAW264.7 cells assessed as reduction in cell viability at 100 uM after 24 hrs by CCK8 assay; format: cell-based; settings: raw264.7, 24 h
Method in brief: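 Cells were exposed to compound across 0–100 range for 24 h. Viability was then measured by CCK8 assay on the well supernatant, following kit instructions. Comparison was made with cells given 0 μM compound.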

[4] = target: T1, NF-kappa-B inhibitor alpha (Mus musculus) (UniProt Q9Z1E3); experiment: Inhibition of IkappaBalpha phosphorylation in LPS-induced mouse RAW264.7 cells assessed as reduction in NFkappaB expression preincubated for 3 hrs followed by LPS-stimulation and measured by Western blot analysis; format: cell-based
T1 sequence (whole entry): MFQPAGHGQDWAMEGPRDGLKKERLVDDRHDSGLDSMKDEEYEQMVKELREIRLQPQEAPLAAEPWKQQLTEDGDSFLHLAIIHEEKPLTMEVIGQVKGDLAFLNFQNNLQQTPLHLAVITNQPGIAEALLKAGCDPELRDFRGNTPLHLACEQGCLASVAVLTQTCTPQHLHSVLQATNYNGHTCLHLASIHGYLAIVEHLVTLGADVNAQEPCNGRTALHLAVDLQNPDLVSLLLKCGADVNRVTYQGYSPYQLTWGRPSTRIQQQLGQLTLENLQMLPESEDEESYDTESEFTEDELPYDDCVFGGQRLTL
Method in brief: (§1)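 Cells were pretreated with compound for 3 h before LPS addition. Equal protein by BCA went onto 10% SDS-PAGE and nitrocellulose, probed for iNOS, NF-κB, IκBα and p-IκBα with chemiluminescence detection.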

[5] = target: T1, NF-kappa-B inhibitor alpha (Mus musculus); experiment: Inhibition of LPS-induced IkappaBalpha phosphorylation in mouse RAW264.7 cells at 10 uM preincubated for 3 hrs followed by LPS-stimulation and measured by Western blot analysis; format: cell-based; method in brief: as §1
[6] = target: T1, NF-kappa-B inhibitor alpha (Mus musculus); experiment: Inhibition of IkappaBalpha phosphorylation in LPS-stimulated mouse RAW264.7 cells assessed as reduction in NF-kappaB p65 nuclear translocation at 5 to 10 uM pretreated for 2 hrs followed by LPS-stimulation measured after 12 hrs by DAPI staining based immunofluorescence assay; format: cell-based
Method in brief: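 Cells at 70% confluence were pretreated with DMSO, given 5 or 10 μM compound for 2 h, then activated with 1 μg/mL LPS for 12 h. Cells were fixed in 4% paraformaldehyde, permeabilized with 0.25% Triton X-100 and blocked with 5% BSA. Staining used P65 antibody (1:1000, 4 °C overnight), AlexaFluor488 secondary (1:500, 1 h) and DAPI for nuclei.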

RAW264.7 [7] = experiment: Anti-inflammatory activity in mouse RAW264.7 cells assessed as inhibition of LPS-induced IL-6 production preincubated for 3 hrs followed by LPS-stimulation and measured after 24 hrs by ELISA; format: functional, cell-based
Method in brief: (§2)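 Cells were pretreated with compound at 2.5, 5 or 10 μM for 3 h, then stimulated with 1 μg/mL LPS for 24 h. IL-1β and IL-6 were quantified in collected supernatants by commercial ELISA kits. Significance was assessed against unstimulated, untreated control.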

[8] = target: T1, NF-kappa-B inhibitor alpha (Mus musculus); experiment: Inhibition of IkappaBalpha phosphorylation in LPS-stimulated mouse RAW264.7 cells assessed as reduction in iNOS expression preincubated for 3 hrs followed by LPS-stimulation and measured by Western blot analysis; format: cell-based; method in brief: as §1
RAW264.7 [9] = experiment: Anti-inflammatory activity in mouse RAW264.7 cells assessed as inhibition of LPS-induced IL1beta production preincubated for 3 hrs followed by LPS-stimulation and measured after 24 hrs by ELISA; format: functional, cell-based; method in brief: as §2

## CC(=O)O[C@@H]1[C@H]2[C@@H](OC(=O)Cc3ccccc3)[C@@H](C)C[C@]2(OC(C)=O)C(=O)/C(C)=C/[C@@H]2[C@H](CC[C@]13CO3)C2(C)C
RAW264.7 [1]
  IC50: 9.9 µM
RAW264.7 [2]
  IC50: > 50 µM

## CC(=O)OC/C1=C\C[C@H]2[C@@H](/C=C(\C)C(=O)[C@@]3(O)C[C@H](C)[C@H](OC(=O)c4ccccc4)[C@@H]3[C@H]1OC(C)=O)C2(C)C
RAW264.7 [1]
  IC50: > 100 µM
RAW264.7 [2]
  IC50: > 50 µM

## C=C1[C@H](OC(C)=O)C[C@H]2[C@@H](/C=C(\C)C(=O)[C@@]3(OC(C)=O)C[C@H](C)[C@H](OC(=O)c4ccccc4)[C@@H]3[C@H]1O)C2(C)C
RAW264.7 [1]
  IC50: 4 µM
RAW264.7 [2]
  IC50: > 50 µM

## C=C1[C@@H](OC(=O)c2cccnc2)C[C@H]2[C@@H](/C=C(\C)C(=O)[C@@]3(OC(C)=O)C[C@H](C)[C@H](OC(=O)c4ccccc4)[C@@H]3[C@H]1OC(C)=O)C2(C)C
RAW264.7 [1]
  IC50: 2.6 µM
RAW264.7 [2]
  IC50: > 50 µM

## CC(=O)OC/C1=C/[C@@H]2[C@@H](O)[C@@H](C)C[C@]2(OC(C)=O)C(=O)/C(C)=C/[C@@H]2[C@H](CC1)C2(C)C
RAW264.7 [1]
  IC50: > 50 µM
RAW264.7 [2]
  IC50: > 50 µM

## C=C1[C@@H](OC(=O)c2ccccc2)C[C@H]2[C@@H](/C=C(\C)C(=O)[C@@]3(OC(C)=O)C[C@H](C)[C@H](OC(=O)c4ccccc4)[C@@H]3[C@H]1OC(C)=O)C2(C)C
RAW264.7 [1]
  IC50: > 100 µM
RAW264.7 [2]
  IC50: > 50 µM

## CC(=O)OC/C1=C/[C@H]2[C@@H](OC(=O)[C@H](O)c3ccccc3)[C@@H](C)C[C@]2(OC(C)=O)C(=O)/C(C)=C/[C@@H]2[C@H](CC1)C2(C)C
RAW264.7 [1]
  IC50: > 50 µM
RAW264.7 [2]
  IC50: > 50 µM

## C=C1[C@H](O)C[C@H]2[C@@H](/C=C(\C)C(=O)[C@@]3(OC(C)=O)C[C@H](C)[C@H](OC(=O)c4ccccc4)[C@@H]3[C@H]1OC(C)=O)C2(C)C
RAW264.7 [1]
  IC50: 5 µM
RAW264.7 [2]
  IC50: > 50 µM

## C=C1CC[C@H]2[C@@H](/C=C(\C)C(=O)[C@@]3(OC(C)=O)C[C@H](C)[C@H](OC(=O)c4cccnc4)[C@@H]3[C@H]1OC(C)=O)C2(C)C
RAW264.7 [1]
  IC50: 100 µM
RAW264.7 [2]
  IC50: > 50 µM

## C=C1CC[C@H]2[C@@H](/C=C(\C)C(=O)[C@@]3(OC(C)=O)C[C@H](C)[C@H](OC(=O)/C=C/c4ccccc4)[C@@H]3[C@H]1O)C2(C)C
RAW264.7 [3]
  Activity: Toxic
[4]
  inhibition: Dose-dependent effect
[5]
  inhibition: Active
[6]
  inhibition: Active
RAW264.7 [7]
  inhibition: Dose-dependent effect
[8]
  inhibition: Dose-dependent effect
RAW264.7 [9]
  inhibition: Dose-dependent effect
RAW264.7 [1]
  IC50: 3 µM
RAW264.7 [2]
  IC50: > 50 µM

## CC(=O)O[C@]12C[C@H](C)[C@H](OC(=O)/C=C/c3ccccc3)[C@@H]1/C=C(/CO)CC[C@H]1[C@@H](/C=C(\C)C2=O)C1(C)C
RAW264.7 [1]
  IC50: 26 µM
RAW264.7 [2]
  IC50: > 50 µM

## CCCCCC(=O)O[C@H]1[C@@H](C)C[C@]2(OC(C)=O)C(=O)/C(C)=C/[C@@H]3[C@H](CC/C(CO)=C\[C@@H]12)C3(C)C
RAW264.7 [1]
  IC50: 9.3 µM
RAW264.7 [2]
  IC50: > 50 µM

## C=C1CC[C@H]2[C@@H](/C=C(\C)C(=O)[C@@]3(OC(C)=O)C[C@H](C)[C@H](OC(=O)c4ccccc4)[C@@H]3[C@H]1OC(C)=O)C2(C)C
RAW264.7 [1]
  IC50: 8.3 µM
RAW264.7 [2]
  IC50: > 50 µM

## CC(=O)O[C@]12C[C@H](C)[C@H](OC(=O)Cc3ccccc3)[C@@H]1/C=C(/CO)CC[C@H]1[C@@H](/C=C(\C)C2=O)C1(C)C
RAW264.7 [1]
  IC50: > 100 µM
RAW264.7 [2]
  IC50: > 50 µM

## C=C1[C@@H](OC(=O)c2ccccc2)C[C@H]2[C@@H](/C=C(\C)C(=O)[C@@]3(O)C[C@H](C)[C@H](OC(=O)c4ccccc4)[C@@H]3[C@H]1OC(C)=O)C2(C)C
RAW264.7 [1]
  IC50: 15.2 µM
RAW264.7 [2]
  IC50: > 50 µM

## C[C@@H]1C[C@H]2[C@@H]3CCC4=CC(=O)C=C[C@]4(C)[C@@]3(F)[C@@H](O)C[C@]2(C)[C@@]1(O)C(=O)CO [DEXAMETHASONE]
RAW264.7 [1]
  IC50: 7.9 µM

## CC(=O)O[C@]12C[C@H](C)[C@H](O)[C@@H]1[C@H]1O[C@]1(C)CC[C@H]1[C@H](/C=C(\C)C2=O)C1(C)C
RAW264.7 [1]
  IC50: > 100 µM
RAW264.7 [2]
  IC50: > 50 µM
